Results from ChEMBL document CHEMBL1134656, “Synthesis and antitumor activity of conjugates of muramyldipeptide, normuramyldipeptide, and desmuramylpeptides with acridine/acridone derivatives” (2001).

Experiments:
[1] = Half-lethal concentration against COLO,HCC2998,HCT116,SK-MEL-2 cell lines.; assay type: functional, Homo sapiens
How it was run: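 NCI in vitro human tumor cell line screen. After a 24 h drug-free incubation, compounds were added at five 10-fold dilutions, with a maximum of 10^-4 M (test range 10^-4 to 10^-8 M). Cells were exposed for 2 days. Growth was read from the change in protein-stain optical density, and the half-lethal concentration (LC50) was derived for each cell line.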

[2] = test system: Panel (Carcinoma cell lines); assay: ip score (intraperitoneal implants) measured as in vivo hollow fiber assay in minimum of 12 human cancer cell lines; assay type: functional
[3] = test system: Panel (Carcinoma cell lines); assay: sc score: subcutaneous implants. measured as in vivo hollow fiber assay in minimum of 12 human cancer cell lines; assay type: functional
Cancer cell lines = assay: Cell kill activity against cancer cell lines; No; assay type: functional, cell-based; details: Homo sapiens

Row | Compound | MID log LC50 [1] [M] | Ip score [2] | Subcut score [3] | cell kill activity (Cancer cell lines)
1 | CC(=O)N[C@@H]1[C@H](OCc2ccccc2)O[C@@H](CO)[C@@H](O)[C@@H]1OCC(=O)N[C@@H](C)C(=O)N[C@H](CCC(=O)NCCCCCNc1c2ccccc2nc2cccc([N+](=O)[O-])c12)C(N)=O | -5.82 | 16 | 8 | 
2 | CC(=O)N[C@@H]1[C@H](OCc2ccccc2)O[C@@H](CO)[C@@H](O)[C@@H]1OC(C)C(=O)N[C@@H](C)C(=O)N[C@H](CCC(=O)NCCNCCNc1c2ccccc2nc2cccc([N+](=O)[O-])c12)C(N)=O (stereo partly specified) | -4.56 | 2 | 4 | No cell kill activity
3 | CC(=O)N[C@@H]1[C@H](OCc2ccccc2)O[C@@H](CO)[C@@H](O)[C@@H]1OC(C)C(=O)N[C@H](C(=O)N[C@H](CCC(=O)NCCCCNc1c2ccccc2nc2cccc([N+](=O)[O-])c12)C(N)=O)C(C)C (stereo partly specified) | -4.17 | 32 | 2 | 
4 | CC(=O)N[C@@H]1[C@H](OCc2ccccc2)O[C@@H](CO)[C@@H](O)[C@@H]1OCC(=O)N[C@@H](C)C(=O)N[C@H](CCC(=O)NCCCCNc1c2ccccc2nc2cccc([N+](=O)[O-])c12)C(N)=O | -4.26 | 4 | 2 | 
5 | CC(=O)N[C@@H]1[C@H](OCc2ccccc2)O[C@@H](CO)[C@@H](O)[C@@H]1OC(C)C(=O)N[C@@H](C)C(=O)N[C@H](CCC(=O)NCCCCNc1c2ccccc2nc2cccc([N+](=O)[O-])c12)C(N)=O (stereo partly specified) | -5.49 | 4 | 12 | 
6 | CC(=O)N[C@@H]1[C@H](OCc2ccccc2)O[C@@H](COC(=O)CCNc2c3ccccc3nc3cccc([N+](=O)[O-])c23)[C@@H](O)[C@@H]1OC(C)C(=O)N[C@@H](C)C(=O)N[C@H](CCC(N)=O)C(=O)OCc1ccccc1 (stereo partly specified) | -4.42 |  |  | 
7 | CC(=O)N[C@@H]1[C@H](OCc2ccccc2)O[C@@H](CO)[C@@H](O)[C@@H]1OCC(=O)N[C@@H](C)C(=O)N[C@H](CCC(=O)NCCCNc1c2ccccc2nc2cccc([N+](=O)[O-])c12)C(N)=O | -4.97 | 2 | 2 | No cell kill activity
8 | COC(=O)[C@@H](CCC(N)=O)NC(=O)[C@@H](NC(=O)C(C)O[C@H]1[C@H](O)[C@H](COC(=O)CCCCCCCCCCNC(=O)c2ccc([N+](=O)[O-])c3c(O)c4ccccc4nc23)O[C@@H](OCc2ccccc2)[C@H]1NC(C)=O)C(C)C (stereo partly specified) | -4.25 |  |  | 
9 | CC(=O)N[C@@H]1[C@H](OCc2ccccc2)O[C@@H](COC(=O)CCCCCNc2ccc([N+](=O)[O-])c3nc4ccc(O)cc4c(O)c23)[C@@H](O)[C@@H]1OC(C)C(=O)N[C@@H](C)C(=O)N[C@H](CCC(N)=O)C(=O)OCc1ccccc1 (stereo partly specified) | -4.23 |  |  | 
10 | CC(=O)N[C@@H]1[C@H](OCc2ccccc2)O[C@@H](CO)[C@@H](O)[C@@H]1OCC(=O)N1CCC[C@H]1C(=O)N[C@H](CCC(=O)NCCCCCNc1c2ccccc2nc2cccc([N+](=O)[O-])c12)C(N)=O | -5.51 | 14 | 0 | 
